Measured values: ChEMBL document CHEMBL1132153, “Antitumor agents. 196. Substituted 2-thienyl-1,8-naphthyridin-4-ones: their synthesis, cytotoxicity, and inhibition of tubulin polymerization” (J Med Chem, 1999)

Columns and labels:
HL-60 [1] = assay: In vitro growth inhibition of HL-60 (TB) leukemia cell line.; type: functional; conditions: Homo sapiens
Outline: (§1)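 Human leukemia HL-60(TB) cells exposed to compound in vitro. The read-out is log GI50 in molar units, defined as the log concentration that reduced cell growth to 50% of the level in untreated controls.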

MDA-MB-435 = assay: In vitro growth inhibition of MDA-MB-435 breast cancer cell line.; type: functional; conditions: Homo sapiens
MDA-N = assay: In vitro growth inhibition of MDA-N breast cancer cell line.; type: functional; conditions: Homo sapiens
OVCAR-3 = assay: In vitro growth inhibition of OVCAR-3 ovarian cancer cell line.; type: functional; conditions: Homo sapiens
NCI-H23 = assay: In vitro growth inhibition of NCI-H23 non small cell lung cancer cell line.; type: functional; conditions: Homo sapiens
RXF 393 = assay: In vitro growth inhibition of RXF-393 renal cancer cell line.; type: functional; conditions: Homo sapiens
SK-MEL-5 = assay: In vitro growth inhibition of SK-MEL-5 melanoma cell line.; type: functional; conditions: Homo sapiens
SW-620 = assay: In vitro growth inhibition of SW-620 colon cancer cell line.; type: functional; conditions: Homo sapiens
U-251 = assay: In vitro growth inhibition of U251 CNS cancer cell line.; type: functional; conditions: Homo sapiens
PC-3 = assay: In vitro growth inhibition of PC-3 prostate cancer cell line.; type: functional; conditions: Homo sapiens
Tubulin [2] = target: T1, Tubulin (Bos taurus, UniProt Q6B856+Q862L2+Q862F3); assay: Inhibition of tubulin polymerization (ITP); type: functional
Outline: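 Polymerization of electrophoretically homogeneous bovine brain tubulin at 12 µM, run with a range of inhibitor concentrations. IC50 is the concentration inhibiting polymerization by 50%, reported ± SD.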

A549 = assay: In vitro cytotoxicity against A-549 human lung cancer cells; type: functional; conditions: read-out: ED50 (the source's name)
Outline: (§2)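 Panel of human tumor lines: KB nasopharyngeal epidermoid, A-549 lung, HCT-8 ileocecal, CAKI-1 renal, MCF-7 breast, SKMEL-2 melanoma. Growth measured by SRB assay and compared with untreated cells.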

CAKI-1 = assay: In vitro cytotoxicity against CAKI-1 human renal cancer cells; type: functional; conditions: read-out: ED50 (the source's name); outline: as §2
HCT-8 = assay: In vitro cytotoxicity against HCT-8 human ileocecal cancer cells; type: functional; conditions: read-out: ED50 (the source's name); outline: as §2
KB [3] = assay: In vitro cytotoxicity against KB human epidermoid carcinoma of the nasopharynx; type: functional; conditions: read-out: ED50 (the source's name); outline: as §2
MCF7 = assay: In vitro cytotoxicity against MCF-7 human breast cancer cells; type: functional; conditions: read-out: ED50 (the source's name); outline: as §2
SK-MEL-2 [4] = assay: In vitro cytotoxicity against SKMEL-2 human melanoma cancer cells; type: functional; conditions: read-out: ED50 (the source's name); outline: as §2
KB [5] = assay: In vitro cytotoxicity against KB-Vin cancer cell line; type: functional; conditions: Homo sapiens, read-out: ED50 (the source's name)
SK-MEL-2 [6] = assay: In vitro cytotoxicity against SKMEL-2 human melanoma cancer; type: functional; conditions: read-out: ED50 (the source's name); outline: as §2
Tubulin [7] = target: T1, Tubulin; assay: Concentration inhibiting tubulin polymerization (ITP); type: functional
Tubulin (Bos taurus) [8] = target: T2, Tubulin (Bos taurus) (UniProt Q6B856+Q862L2+Q862F3); assay: Concentration inhibiting [3H]-colchicine binding to tubulin; type: protein assay; conditions: concentration not given here
Outline: (§3)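 Inhibition of [³H]colchicine binding to electrophoretically homogeneous bovine brain tubulin (1 µM). [³H]colchicine and inhibitor each at 5 µM. Result given as % inhibition.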

HL-60 [9] = assay: In vitro growth inhibition of HL-60 (TB) leukemia cell line; type: functional; conditions: Homo sapiens; outline: as §1
KB [10] = assay: In vitro cytotoxicity against KB-Vin cancer cell line.; type: functional; conditions: Homo sapiens, read-out: ED50 (the source's name)
Tubulin (Bos taurus) [11] = target: T2, Tubulin (Bos taurus); assay: Concentration inhibiting [3H]colchicine binding to tubulin, at a concentration of 5 uM; type: protein assay; outline: as §3

Row | Structure (SMILES) | GI50 (HL-60 [1]) [µM] | GI50 (MDA-MB-435) [µM] | GI50 (MDA-N) [µM] | GI50 (OVCAR-3) [µM] | GI50 (NCI-H23) [µM] | GI50 (RXF 393) [µM] | GI50 (SK-MEL-5) [µM] | GI50 (SW-620) [µM] | GI50 (U-251) [µM] | GI50 (PC-3) [µM] | IC50 (Tubulin [2]) [µM] | EC50 (A549) [µM] | EC50 (CAKI-1) [µM] | EC50 (HCT-8) [µM] | EC50 (KB [3]) [µM] | EC50 (MCF7) [µM] | further results
1 | Cc1ccc2c(O)cc(-c3ccc(C)s3)nc2n1 | 0.0776 | 0.0234 | 0.0229 | 0.257 | 0.138 | 0.195 | 0.204 | 0.0479 | 0.324 | 0.204 | 1.7 |  |  |  |  |  | 
2 | Cc1ccc2c(O)cc(-c3cc4ccccc4s3)nc2n1 | > 100 | > 100 | > 100 | > 100 | > 100 | 51.3 | > 100 | > 100 | > 100 | > 100 | > 40 |  |  |  |  |  | 
3 | Cc1ccc2c(O)cc(-c3ccco3)nc2n1 |  |  |  |  |  |  |  |  |  |  | 14 | > 10 | > 10 | > 10 | > 10 | > 20 | EC50 (SK-MEL-2 [4]): > 10 µM
4 | Cc1ccc2c(O)cc(-c3sc(-c4ccccc4)cc3C)nc2n1 | 5.5 | 3.55 | 3.89 | 21.4 | 6.03 | 36.3 | 3.39 | 10 |  |  | 14 |  |  |  |  |  | 
5 | Cc1ccc2c(O)cc(-c3cccnc3)nc2n1 |  |  |  |  |  |  |  |  |  |  | 7.7 | 4.6 | 5 | 2.1 | 3 | 1.2 | EC50 (KB [5]): 2.5 µM; EC50 (SK-MEL-2 [6]): > 10 µM
6 | Cc1cc(C)c2c(O)cc(-c3csc4ccccc34)nc2n1 |  |  |  |  |  |  |  |  |  |  |  | 0.3 | > 0.5 |  | 0.12 | 0.5 | IC50 (Tubulin [7]): 0.78 µM; inhibition (Tubulin (Bos taurus) [8]): 26%
7 | Cc1ccc2c(O)cc(-c3cc(C)sc3C)nc2n1 | 1.55 | 0.372 | 0.631 | 2.82 | 1.23 | 1.91 | 0.661 | 1.41 | 3.47 | 2.24 | 4.8 |  |  |  |  |  | 
8 | Cc1ccc2c(O)cc(-c3ccsc3)nc2n1 |  | 0.49 | 0.363 | 5.13 | 1.86 | 3.24 | 2.57 | 1 | 3.89 | 3.09 | 7 | > 6.3 |  | > 3.1 | 6.3 | > 3.1 | GI50 (HL-60 [9]): 2.19 µM
9 | Cc1cnc2nc(-c3csc4ccccc34)cc(O)c2c1 |  |  |  |  |  |  |  |  |  |  |  | 0.056 | 0.134 | 0.057 | 0.027 | 0.125 | EC50 (SK-MEL-2 [4]): 0.135 µM; IC50 (Tubulin [7]): 0.91 µM; inhibition (Tubulin (Bos taurus) [8]): 26%
10 | Cc1cnc2nc(-c3ccc(C)s3)cc(O)c2c1 |  |  |  |  |  |  |  |  |  |  | 2.7 | 1.3 | 1.25 | 0.9 | 1.1 | 1.1 | EC50 (SK-MEL-2 [6]): > 2.5 µM; EC50 (KB [10]): 1.1 µM
11 | Cc1ccc2c(O)cc(-c3ccc(Br)s3)nc2n1 |  |  |  |  |  |  |  |  |  |  |  | > 3.1 |  | > 0.8 | 0.8 | > 0.8 | EC50 (SK-MEL-2 [4]): > 10 µM; IC50 (Tubulin [7]): 1.5 µM; inhibition (Tubulin (Bos taurus) [11]): 19%; EC50 (KB [10]): 0.5 µM
12 | Cc1ccc2c(O)cc(-c3ccc(Cl)s3)nc2n1 | 0.204 | 0.38 | 0.186 | 2.04 | 1 | 2.04 | 0.38 |  | 1.2 | 1.58 | 1.7 |  |  |  |  |  | 
13 | Cc1ccnc2nc(-c3csc4ccccc34)cc(O)c12 |  |  |  |  |  |  |  |  |  |  |  | 0.2 | > 0.25 |  | 0.04 | 0.25 | IC50 (Tubulin [7]): 1.2 µM; inhibition (Tubulin (Bos taurus) [8]): 22%
14 | Cc1ccc2c(O)cc(-c3sccc3C)nc2n1 | 0.174 | 0.107 | 0.0776 | 0.661 | 0.145 | 0.631 | 0.178 | 0.145 | 0.468 | 0.245 | 2.8 |  |  |  |  |  | 
15 | Cc1ccc2c(O)cc(-c3cccs3)nc2n1 | 2.69 | 2 | 1.86 | 30.9 | 4.37 | 11.2 | 6.03 | 2.95 | 17 | 9.33 | 6 | > 6.3 |  |  | 6.3 | > 1.6 | EC50 (KB [5]): 9.5 µM
16 | Cc1cnc2nc(-c3sccc3C)cc(O)c2c1 |  | 0.324 | 0.676 | 3.8 |  | 4.47 | 2.04 | 4.17 | 9.12 | 5.37 | 3.8 | 2.5 | > 5 | 1 | 1.3 | 1.1 | EC50 (KB [10]): 1.9 µM
17 | Cc1ccc2c(O)cc(-c3csc4ccccc34)nc2n1 | < 0.01 | < 0.01 | < 0.01 | < 0.01 | 0.0219 | < 0.01 | < 0.01 | < 0.01 |  |  |  |  |  |  |  |  | IC50 (Tubulin [7]): 0.37 µM; inhibition (Tubulin (Bos taurus) [11]): 65%
18 | Cc1ccc2c(O)cc(-c3sc4ccccc4c3C)nc2n1 | 18.6 | 4.79 | 17 | 19.5 | 19.5 | 17 | 14.8 | 20 | 38.9 | 33.1 | 13 |  |  |  |  |  | 
